Data from ChEMBL document CHEMBL1131024, “N-Arylalkyl pseudopeptide inhibitors of farnesyltransferase” (J Med Chem, 1998).
≈ marks a conversion by molar mass, not a printed value.

Legend:
[1] = molecular target: Protein farnesyltransferase (Homo sapiens, UniProt P49354+P49356); assay: Inhibition of [3H]FPP incorporation into recombinant human Ha-Ras by Farnesyltransferase; assay type: protein-complex assay
In short: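 FTase, either purified from bovine brain or homogeneous human recombinant, transferred [³H]FPP onto recombinant Ha-Ras. Total protein was acid-precipitated and protein-bound FPP was counted by scintillation. IC50 is the concentration inhibiting 50% of [³H]FPP incorporation.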

[2] = molecular target: Geranylgeranyl transferase type I (Bos taurus, UniProt P29702+Q5EAD5); assay: Inhibition of bovine Geranylgeranyl transferase type I; assay type: protein-complex assay
Rat1 [3] = assay: Inhibition of colony formation in Rat 1-v-ras-transformed cells in soft agar; assay type: functional
In short: (§1)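 Rat1 cells transformed by v-ras or v-raf were grown in soft agar for about 2 weeks, fed twice weekly. MIC is the minimum concentration reducing colony size and number relative to vehicle-treated controls.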

[4] = molecular target: Protein farnesyltransferase (Mus musculus, UniProt Q61239+Q8K2I1); assay: Inhibition of post-translational processing of v-Ras protein in NIH3T3 cells; assay type: functional, cell-based
In short: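 v-ras-transformed NIH 3T3 cells were incubated 24 h with compound or solvent control and labeled with [³⁵S]methionine over the final 20 h. Processed (farnesylated) Ras was resolved by SDS-PAGE. Lovastatin at 15 µM served as positive control.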

NIH3T3 = assay: Highest nontoxic concentration in NIH3T3 cells by MTT staining; assay type: functional, Mus musculus
In short: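 NIH 3T3 cells were exposed to compound for 48 h, and viability was read by MTT staining. The endpoint is the highest concentration the cells tolerated.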

Rat1 [5] = assay: Inhibition of colony formation in Rat 1-v-raf-transformed cells in soft agar; assay type: functional; in short: as §1
[6] = molecular target: T1, Protein farnesyltransferase (Bos taurus, UniProt P29702+P49355); assay: Inhibition of bovine brain Farnesyltransferase at 1 nM
In short: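 Bovine brain FTase at approximately 1 nM transferred [³H]FPP onto recombinant human Ha-Ras. Acid-precipitated protein-bound label was counted by scintillation. IC50 is the concentration giving 50% inhibition of incorporation.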

[7] = molecular target: T1, Protein farnesyltransferase; assay: Inhibition of bovine brain Farnesyltransferase at 10 pM; settings: in the assay text read “at approximately 1 nM” for “at 10 pM”

| IC50 [1] [nM] | IC50 [2] [nM] | SMILES | further results |
| --- | --- | --- | --- |
| 1600 | – | CC[C@@H](C)[C@@H](CN(C)[C@@H](Cc1ccccc1)C(=O)N[C@@H](CCO)C(=O)O)NC[C@@H](N)CS | – |
| 21 | 43000 | CCC[C@@H](C(=O)N[C@@H](CCO)C(=O)O)N(C)C[C@@H](NC[C@@H](N)CS)[C@H](C)CC | – |
| 4.8 | 5750 | CC[C@@H](C)[C@@H](CN[C@@H](Cc1ccccc1)C(=O)N[C@@H](CCSC)C(=O)O)NC[C@@H](N)CS | – |
| 1400 | – | CC[C@@H](C)[C@@H](CN(Cc1ccccc1)[C@@H](Cc1ccccc1)C(=O)N[C@@H](CCSC)C(=O)O)NC[C@@H](N)CS | – |
| 42 | – | CC[C@@H](C)[C@@H](CN(C)[C@@H](Cc1ccccc1)C(=O)N[C@@H](CCSC)C(=O)O)NC[C@@H](N)CS | – |
| 1.2 | 450 | CC[C@@H](C)[C@@H](CN(CC(=O)N[C@@H](CCSC)C(=O)O)Cc1ccccc1)NC[C@@H](N)CS | – |
| – | – | CC[C@@H](C)[C@@H](C(=O)N[C@H]1CCOC1=O)N(C)C[C@@H](NC[C@@H](N)CS)[C@H](C)CC | MIC (Rat1 [3]): 500 µM (≈ 208 µg/mL); IC50 [4]: 25000 nM; CTE (NIH3T3): 500 µM |
| 0.123 | 10 | CC[C@@H](C)[C@@H](CN(CC(=O)N[C@@H](CCO)C(=O)O)Cc1cccc2ccccc12)NC[C@@H](N)CS | – |
| – | – | CC[C@@H](C)[C@@H](CN(CC(=O)N[C@@H](CCSC)C(=O)OC)Cc1cccc2ccccc12)NC[C@@H](N)CS | MIC (Rat1 [3]): 2.5 µM (≈ 1.37 µg/mL); IC50 [4]: 500 nM; CTE (NIH3T3): 5 µM; MIC (Rat1 [5]): > 5 µM |
| – | 10000 | CC[C@@H](C)[C@@H](CN[C@@H](Cc1ccccc1)C(=O)N[C@@H](CCO)C(=O)O)NC[C@@H](N)CS | IC50 [6]: 26 nM |
| – | 10000 | CCC[C@H](NC[C@@H](NC[C@@H](N)CS)[C@H](C)CC)C(=O)N[C@@H](CCO)C(=O)O | IC50 [7]: 27 nM |
| – | 10000 | CC[C@@H](C)[C@@H](CN(C)CC(=O)N[C@@H](CCO)C(=O)O)NC[C@@H](N)CS | IC50 [7]: 83 nM |
| 25 | 4700 | CC[C@@H](C)[C@@H](CN(C)[C@H](C(=O)N[C@@H](CCSC)C(=O)O)[C@@H](C)CC)NC[C@@H](N)CS | – |
| 30 | – | CC[C@@H](C)[C@@H](CN[C@H](C(=O)N[C@@H](CCSC)C(=O)O)[C@@H](C)CC)NC[C@@H](N)CS | – |
| – | – | CC[C@@H](C)[C@H](NC[C@@H](NC[C@@H](N)CS)[C@H](C)CC)C(=O)N[C@H]1CCOC1=O | MIC (Rat1 [3]): 1000 µM (≈ 403 µg/mL); IC50 [4]: 100000 nM; CTE (NIH3T3): >1000 µM; MIC (Rat1 [5]): > 1000 µM |
| 2.2 | 39000 | CC[C@@H](C)[C@@H](CN(CC(=O)N[C@@H](CCSC)C(=O)O)Cc1ccccc1)NCCCS | – |
| 20 | – | CC[C@H](C)[C@H](NC[C@@H](NC[C@@H](N)CS)[C@@H](C)CC)C(=O)N[C@@H](CCO)C(=O)O | – |
| – | – | CCC(C)[C@@H](CN(CC(=O)N[C@@H](CCSC)C(=O)OC)Cc1ccccc1)NC[C@@H](N)CS (stereo partly specified) | IC50 [4]: 100 nM; CTE (NIH3T3): 10 µM |
